From ChEMBL document CHEMBL2040756, “Discovery and optimization of 2,4-diaminoquinazoline derivatives as a new class of potent dengue virus inhibitors” (J Med Chem, 2012) come the findings set out here.

The source made the active and inactive calls.

As usually defined, the EC50 is the concentration giving half of the maximal effect. By CC50 is commonly meant the concentration at which the toxic effect on the cells reaches its halfway point. The low end stands for greater toxicity to the cells, the high end for lower toxicity to the cells. A word on the Tmax: it is the time from dosing to the highest level. The term half-life denotes the time needed for the level to fall by half in the phase considered. Low readings indicate fast loss, high ones slow loss. The term IC50 denotes the concentration that inhibits the measured activity by half. A lower IC50 goes with greater potency. Broadly, the AUC(0-inf) is the area under the concentration-time curve extrapolated to infinity. In general, bioavailability refers to dose-corrected exposure relative to a reference, in per cent. Read a high bioavailability as good availability. A word on the MRT: it is a mean duration of stay, worked out from the concentration-time curve. One may read the clearance as the rate of elimination divided by the concentration. For orientation: Cmax means the peak of the concentration-time curve.

The nature of series [1]: Selectivity index, ratio of CC50 for hamster BHK cells to EC50 for Dengue virus 2. The format is toxicity, cell-based. Particulars: read-out: Ratio CC50/EC50.
Series [2] relates to dengue virus type 2. Kind of series: Antiviral activity against Dengue virus 2 infected in BHK-D2RepT replicon systems assessed as inhibition of viral replication after 24 hrs by luciferase reporter gene assay. The format is functional, organism-based. The gist of the method: (§1)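 BHK-D2RepT replicon cells, kept in MEM with 10% FBS and 200 μg/mL G418, were preseeded 24 h without G418. Compounds were diluted from DMSO stock into MEM, with final DMSO <0.2% (v/v), and incubated 24 h. Medium was then replaced and firefly luciferase read. Inhibition was expressed as a percentage of the no-compound luciferase signal.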
A general note: In antiviral work, replicon cells carry a viral genome segment that copies itself.

Series [3] is described as follows: Cytotoxicity against hamster BHK cells. The format is cell-based, Mesocricetus auratus.
A short description of series [4]: Tmax in rat at 20 mg/kg, po administered as single dose. Type of series: ADME, organism-based. Further details: dose 20 mg/kg, route oral. Conditions: in vivo. The method, boiled down: (§2)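 Rats received a single dose of 20 mg/kg orally or 10 mg/kg intravenously. Plasma concentration–time profiles gave AUC0→∞, MRT, t1/2, Tmax, Cmax, clearance, terminal volume of distribution and oral bioavailability.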

The subject of series [5] is dengue virus type 2. The series can be described thus: Antiviral activity against Dengue virus 2 infected in BHK-D2RepT replicon systems assessed as inhibition of viral expression after 24 hrs by luciferase reporter gene assay. Type of series: functional, organism-based. The method, boiled down:
as §1

Series [6] is described as follows: Half life in rat at 20 mg/kg, po administered as single dose. Type of series: ADME, organism-based. Further details: dose 20 mg/kg, route oral. Conditions: in vivo. The method, boiled down: as §2
The subject of series [7] is dengue virus type 2. The series can be described thus: Antiviral activity against Dengue virus 2 infected in BHK-D2RepT replicon systems assessed as […] after 24 hrs by luciferase reporter gene assay. Type of series: functional, organism-based. The method, boiled down: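 BHK-D2RepT DENV-2 replicon cells carrying a luciferase reporter are kept in MEM with 10% FBS and 200 μg/mL G418, then preseeded 24 h without G418. Compound from DMSO stock is diluted in MEM (final DMSO <0.2% v/v) and incubated 24 h. Medium is replaced and firefly luciferase read. Inhibition is expressed as percent of no-compound luciferase signal.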

Series [8] has as its target Voltage-gated inwardly rectifying potassium channel KCNH2 (Homo sapiens, UniProt Q12809). Kind of series: Inhibition of human ERG expressed in HEK293 cells by patch clamp assay. Type of series: cell-based. The method, boiled down: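 hERG (IKr) potassium channel currents in HEK-293 cells were recorded by patch clamp.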
On the technique in general: The patch-clamp technique gives a direct electrical read-out from membranes.

Series [9] in a line: AUC (0 to infinity) in rat at 20 mg/kg, po administered as single dose. The format is ADME, organism-based. Further details: time infinity, dose 20 mg/kg, route oral. Conditions: plasma. The gist of the method: (§3)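 Rats received one dose, either oral at 20 mg/kg or intravenous at 10 mg/kg. Plasma concentration of the compound was followed over time after dosing. AUC was taken as the area under the plasma concentration–time curve from time zero to infinity.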

The nature of series [10]: Oral bioavailability in rat at 20 mg/kg administered as single dose. Type of series: ADME, organism-based. Conditions: in vivo. The method, boiled down: as §2
The test system of series [11] is dengue virus type 2. Kind of series: Antiviral activity against Dengue virus 2.
Series [12] is described as follows: Half life in rat at 10 mg/kg, iv administered as single dose. Type of series: ADME, organism-based. Also on record: dose 10 mg/kg, route intravenous. Particulars: in vivo. The gist of the method:
as §2

A short description of series [13]: Mean residence time in rat at 20 mg/kg, po administered as single dose. Type of series: ADME, organism-based. Further details: dose 20 mg/kg, route oral. Conditions: in vivo. The method, boiled down: as §2
The subject of series [14] is dengue virus type 2. The series can be described thus: Antiviral activity against Dengue virus 2 infected in BHK-D2RepT replicon systems assessed as inhibition of viral multiplication after 24 hrs by luciferase reporter gene assay. Type of series: functional, organism-based. The gist of the method: as §1
Series [15] is described as follows: Apparent volume of distribution in rat at 10 mg/kg, iv administered as single dose. Type of series: ADME, organism-based. Also on record: dose 10 mg/kg, route intravenous. Conditions: in vivo, read-out: Vz. The method, boiled down:
as §2

Series [16] is described as follows: Mean residence time in rat at 10 mg/kg, iv administered as single dose. Further details: dose 10 mg/kg, route intravenous. Type of series: ADME, organism-based. Particulars: in vivo. The gist of the method:
as §2

Series [17] in a line: Plasma clearance in rat at 10 mg/kg, iv administered as single dose. The format is ADME, organism-based. Also on record: dose 10 mg/kg, route intravenous. The method, boiled down: as §2
Series [18] concerns dengue virus type 2. The series can be described thus: Antiviral activity against Dengue virus 2 NGC infected in forest mosquito C6/36 cells assessed as inhibition of virus-induced cytopathic effect after 48 hrs by optical microscopy. Type of series: functional, organism-based. The gist of the method:
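DENV-2 NGC strain was grown in C6/36 cells and titered. C6/36 cells were preseeded overnight and then infected at MOI 0.01, allowing several rounds of replication that produce syncytia.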
Background: Protection from cytopathic effect is a common read-out in antiviral testing.

Series [19] in a line: AUC (0 to infinity) in rat at 10 mg/kg, iv administered as single dose. Also on record: time infinity, dose 10 mg/kg, route intravenous. The format is ADME, organism-based. Conditions: plasma. The gist of the method: as §3
Series [20] in a line: Cmax in rat at 20 mg/kg, po administered as single dose measured 2 hrs post dose. The format is ADME, organism-based. Also on record: dose 20 mg/kg, route oral. Conditions: in vivo. The method, boiled down: as §2

Voltage-gated inwardly rectifying potassium channel KCNH2, sequence (Q12809 whole entry): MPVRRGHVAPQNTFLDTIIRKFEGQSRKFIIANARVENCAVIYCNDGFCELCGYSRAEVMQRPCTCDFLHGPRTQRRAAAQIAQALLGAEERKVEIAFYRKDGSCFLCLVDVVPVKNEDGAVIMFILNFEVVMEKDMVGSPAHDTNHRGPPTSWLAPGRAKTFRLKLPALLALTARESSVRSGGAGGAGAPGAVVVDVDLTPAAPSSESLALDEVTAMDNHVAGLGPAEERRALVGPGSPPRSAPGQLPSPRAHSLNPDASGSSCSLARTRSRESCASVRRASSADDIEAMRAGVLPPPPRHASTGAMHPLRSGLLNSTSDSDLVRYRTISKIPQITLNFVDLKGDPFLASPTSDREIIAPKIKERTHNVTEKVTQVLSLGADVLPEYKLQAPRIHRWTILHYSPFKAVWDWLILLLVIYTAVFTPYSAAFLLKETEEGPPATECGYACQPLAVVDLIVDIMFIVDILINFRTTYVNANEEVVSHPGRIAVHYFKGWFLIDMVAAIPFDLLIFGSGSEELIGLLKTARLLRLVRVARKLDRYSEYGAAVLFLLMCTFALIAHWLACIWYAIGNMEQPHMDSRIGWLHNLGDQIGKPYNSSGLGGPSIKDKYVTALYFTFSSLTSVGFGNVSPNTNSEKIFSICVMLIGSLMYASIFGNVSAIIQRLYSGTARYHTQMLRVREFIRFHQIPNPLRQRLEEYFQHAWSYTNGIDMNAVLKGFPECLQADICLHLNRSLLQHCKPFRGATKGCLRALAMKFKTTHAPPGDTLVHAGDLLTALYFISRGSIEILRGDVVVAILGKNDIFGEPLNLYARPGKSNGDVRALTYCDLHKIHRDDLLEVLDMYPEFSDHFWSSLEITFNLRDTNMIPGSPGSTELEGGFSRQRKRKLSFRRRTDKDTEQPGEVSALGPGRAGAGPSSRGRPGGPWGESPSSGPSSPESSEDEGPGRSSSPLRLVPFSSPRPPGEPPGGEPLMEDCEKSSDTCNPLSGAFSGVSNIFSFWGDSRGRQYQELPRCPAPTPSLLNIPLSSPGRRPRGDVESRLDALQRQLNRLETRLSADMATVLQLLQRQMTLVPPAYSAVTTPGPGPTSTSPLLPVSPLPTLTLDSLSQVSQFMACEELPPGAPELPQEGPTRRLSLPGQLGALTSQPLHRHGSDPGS

Turning to `Nc1nc(N)c2c(Oc3ccccc3)cccc2n1`, the selectivity ratio in series [1] was greater than 300. Further, the EC50 in the series on dengue virus type 2 [2] came out at 29 nM. Also, in series [3], the CC50 was greater than 10000 nM.

For `CCCCCCCCOc1cccc2nc(N)nc(N)c12`, the selectivity ratio in series [1] came to 4.1. Besides, the EC50 in the series on dengue virus type 2 [2] worked out at 180 nM. Moreover, the CC50 in [3] came to 730 nM.

With `Nc1nc(N)c2ccccc2n1`, the EC50 in the series with dengue virus type 2 [2] was greater than 10000 nM. For the same molecule, in series [3], the CC50 is greater than 10000 nM.

As to `Nc1nc(N)c2cccc(Oc3ccccc3)c2n1`, the selectivity ratio in series [1] was found to be 9.2. The EC50 in the series on dengue virus type 2 [2] turned out to be 60 nM. For the same molecule, in [3], half-maximal cytotoxicity (CC50) was put at 550 nM.

As to `CC(C)(C)S(=O)(=O)c1cccc2nc(N)nc(N)c12`, the EC50 in the series on dengue virus type 2 [2] is greater than 10000 nM. The CC50 in series [3] was greater than 10000 nM.

As to `COc1ccc2nc(N)nc(N)c2c1`, in the series with dengue virus type 2 [2], the 50% effective concentration (EC50) is greater than 10000 nM. For the same molecule, the CC50 in series [3] was greater than 10000 nM.

For `CC(C)(C)Nc1cccc2nc(N)nc(N)c12`, the selectivity ratio in series [1] is greater than 200. For the same molecule, in the series with dengue virus type 2 [2], the EC50 was determined as 9.2 nM. Further, the CC50 in series [3] turned out to be 2500 nM.

Consider `COc1ccc2c(N)nc(N)nc2c1`, for which the EC50 in the series with dengue virus type 2 [2] is greater than 10000 nM. In series [3], this molecule registered a cytotoxic concentration (CC50) greater than 10000 nM.

Take `Nc1nc(N)c2c(OCC(F)(F)F)cccc2n1`: in series [1], the selectivity ratio was greater than 1000. For the same molecule, the EC50 in the series on dengue virus type 2 [2] stood at 7.9 nM. The half-maximal cytotoxic concentration (CC50) in series [3] was greater than 10000 nM.

Consider `Nc1nc(N)c2c(OC3CCCCC3)cccc2n1`, for which the selectivity ratio in [1] was greater than 76.9. Besides, in the series on dengue virus type 2 [2], the EC50 came to 130 nM. The same molecule displayed a 50% cytotoxic concentration (CC50) in [3] greater than 10000 nM.

For the molecule `Nc1nc(N)c2c(N3CCCC3)cccc2n1`, in series [1], the selectivity ratio is 8. In the series with dengue virus type 2 [2], the half-maximal effective concentration (EC50) is 150 nM. Moreover, the CC50 in [3] amounted to 1200 nM.

Take `CCCCOc1cccc2nc(N)nc(N)c12`: the selectivity ratio in series [1] was greater than 200. Besides, the 50% effective concentration (EC50) with dengue virus type 2 [2] amounted to 36 nM. The molecule also registered a CC50 in [3] greater than 10000 nM.

Consider `CCOc1cccc2nc(N)nc(N)c12`, for which the selectivity ratio in [1] is greater than 200. Moreover, the half-maximal effective concentration (EC50) with dengue virus type 2 [2] was determined as 37 nM. Also, the CC50 in series [3] is greater than 10000 nM.

As to `CC(C)(C)COc1cccc2nc(N)nc(N)c12`, the selectivity ratio in series [1] stood at 8.1. The EC50 with dengue virus type 2 [2] stood at 80 nM. In series [3], this molecule displayed a cytotoxic concentration (CC50) of 650 nM.

Turning to `CC(C)(C)Sc1cccc2nc(N)nc(N)c12`, the selectivity ratio in series [1] stood at 5.9. Also, the EC50 with dengue virus type 2 [2] is 900 nM. Also, the 50% cytotoxic concentration (CC50) in series [3] was 5300 nM.

`Nc1nc(N)c2c(OC3CCCC3)cccc2n1`: in series [1], the selectivity ratio was greater than 1000. In the series on dengue virus type 2 [2], the EC50 amounted to 7.4 nM. The molecule also came in with a 50% cytotoxic concentration (CC50) in [3] greater than 10000 nM.

For `Nc1nc(N)c2cc(Oc3ccccc3)ccc2n1`, the EC50 in the series on dengue virus type 2 [2] was greater than 10000 nM. The same molecule yielded a CC50 in [3] greater than 10000 nM.

Regarding `Nc1nc(N)c2c(OCc3ccccc3)cccc2n1`, the selectivity ratio in series [1] is greater than 200. Further, the half-maximal effective concentration (EC50) in the series on dengue virus type 2 [2] came out at 39 nM. The same molecule showed a half-maximal cytotoxic concentration (CC50) in series [3] greater than 10000 nM.

On to `Nc1nc(N)c2ccc(Oc3ccccc3)cc2n1`, for which the EC50 in the series with dengue virus type 2 [2] was greater than 10000 nM. In addition, the cytotoxic concentration (CC50) in [3] is greater than 10000 nM.

Turning to `CN(C)c1cccc2nc(N)nc(N)c12`, in series [1], the selectivity ratio is greater than 3. For the same molecule, the EC50 with dengue virus type 2 [2] amounted to 3300 nM. The molecule further displayed a CC50 in series [3] greater than 10000 nM.

With `Nc1nc(N)c2c(F)cccc2n1`, the EC50 in the series with dengue virus type 2 [2] was greater than 10000 nM. For the same molecule, in [3], the half-maximal cytotoxic concentration (CC50) was greater than 10000 nM.

On to `COc1cccc2c(N)nc(N)nc12`, for which, in [1], the selectivity ratio was greater than 1.9. Moreover, the EC50 in the series on dengue virus type 2 [2] was found to be 5400 nM. In series [3], this molecule registered a CC50 greater than 10000 nM.

Turning to `COc1cccc2nc(N)nc(N)c12`, the selectivity ratio in series [1] is greater than 66.7. Further, the EC50 with dengue virus type 2 [2] was 150 nM. This molecule also yielded a 50% cytotoxic concentration (CC50) in series [3] greater than 10000 nM.

As to `CC(C)(C)Oc1cccc2nc(N)nc(N)c12`, the Tmax in series [4] is 2 h. Further, the outcome in the series with dengue virus type 2 [5], with dengue virus type 2 [11], in the series on dengue virus type 2 [14] and in the series with dengue virus type 2 [18] was Active. In addition, the half-life in series [6] is 5 h; in [12] it was 1.3 h. The selectivity ratio in series [1] is greater than 1000. Moreover, the half-maximal effective concentration (EC50) is less than 50 nM with dengue virus type 2 [7] and 2.8 nM in the series on dengue virus type 2 [2]. In series [8], the IC50 came out at 20200 nM. Further, the area under the curve AUC(0-inf) in [9] is 2220 ng·h/mL; in series [19], 1560 ng·h/mL. In series [3], this molecule came in with a 50% cytotoxic concentration (CC50) greater than 10000 nM. The bioavailability in series [10] came to 69%. In addition, the MRT is 7.2 h in series [13] and 1.8 h in series [16]. Besides, the Vd in series [15] worked out at 11.7 L/kg. The same molecule displayed a clearance in series [17] of 6.56 mL/min/kg. Moreover, the Cmax in [20] amounted to 249 ng/mL.
